{"source": "paper PMC7919418", "about": "(Genes & Development, 2021)", "molecules": {"B1": {"name": "Ctp: dynein light chain protein Cut up, Drosophila ortholog of LC8; λN fusion in tethering assay (protein)", "chain": "MSDRKAVIKNADMSEEMQQDAVDCATQALEKYNIEKDIAAYIKKEFDKKYNPTWHCIVGRNFGSYVTHETRHFIYFYLGQVAILLFKSG"}, "B2": {"name": "C-terminal portion of Panx (amino acids 447–541): Panx fragment including the two predicted Ctp binding sites (protein, UniProt Q9W2H9 447-541, looked up, fragment)", "chain": "PTEEQETATLYKNAATQTERRTATRDAGTQVRLESKLNGAFWQNPHFDPMNLTQHQSNVMLALQEIYQTLPSATMAVKLSRALAPALAIIKGRQP"}, "B3": {"name": "Panx: Panoramix, SFiNX subunit (protein)", "chain": "MEAPMKLEVKVENYVECGINEDEATPLREGTGETPPHAFACGVPMSGSGWCSDPEDGNLVHHSATPTSDEHLQPSLDTIEPKMEPKIKEDADNAMLDSLLADPFENNSPATLQTPADVKPNAMLDSVEQGSRSCELLPSEFSKRENLDDMDLFSLKAAKTLVPDEQQSFPQNDTPIDDPEAADLIAQKREILKMLEMTAENRKVKHKKKKHKKERSHRSNKHQEESRKRNHSNSSSDEGADDKNQFDCDYRGHKKYKNRRGSASSQNESSKERKLRDTELDYVPVRPDEHFIRPIKFSNLIERRPPQVEFNTVNLSKADKRSLAVARAELVLEQIQQKANKEEPPEFHMVDTICKLPVNESFRNQDCFENPSPICNNMNVVYKFNSTPGTRIDLSKWGLETVPEATKRLLRLLGIDVARLKELQSTVKPSQRILKLKKEQLEQGLAPTEEQETATLYKNAATQTERRTATRDAGTQVRLESKLNGAFWQNPHFDPMNLTQHQSNVMLALQEIYQTLPSATMAVKLSRALAPALAIIKGRQP"}}, "key": {"GFP reporter in OSCs [1]": {"system": "GFP reporter in OSCs", "test": "Tethering reporter assay, λN-boxB recruitment to nascent RNA", "type": "cell-based, Drosophila", "conditions": "GFP by FACS, 2500 cells per experiment, normalized to control", "how_it_was_run": "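OSCs carrying a GFP reporter were nucleofected with λN-tagged protein plasmids (kit V, program T-029, six Mio. cells per transfection). Fold repression was derived from FACS GFP intensity relative to control, as mean ± SD of three biological replicates. For RNAi combinations, siRNA was given, then siRNA plus tethering plasmid 2 d later, with read-out 5 d after siRNA and 3 d after plasmid. Fusion expression was checked by western blot (Atp5a loading control).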"}, "GFP-Ctp": {"system": "GFP-Ctp", "test": "Coimmunoprecipitation with Ctp", "type": "binding, Drosophila", "conditions": "western blot, Panx: S2 cells, GFP-Ctp and FLAG-Panx", "how_it_was_run": "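Lysates from S2 cells transfected with FLAG-Panx variant plasmids and GFP-Ctp were immunoprecipitated via GFP-Ctp. Input, unbound and immunoprecipitate fractions were analysed by western blot, with immunoprecipitate lanes loaded at 4× relative amount.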"}, "GFP reporter in OSCs [2]": {"system": "GFP reporter in OSCs", "conditions": "tethering to nascent RNA; ref Batki et al. 2019; cited from earlier work"}}, "data": [{"molecule": "B1", "values": [{"measurement": "cotranscriptional silencing (λN tethering)", "setting": "GFP reporter in OSCs [1]", "result": "similarly strong repression"}]}, {"molecule": "B2", "values": [{"measurement": "interaction with Ctp (co-IP)", "setting": "GFP-Ctp", "result": "interacted with Ctp"}]}, {"molecule": "B3", "values": [{"measurement": "fold reporter silencing (λN tethering)", "setting": "GFP reporter in OSCs [2]", "result": "~20", "unit": "fold"}]}]}
